# Screening data as filed in PubChem BioAssay.
# NR3A LBD binder = binders of NR3A ligand-binding domain, primary screen, biophysical, differential scanning fluorimetry, uHTS. Glutamate receptor ionotropic, NMDA 3A (GRIN3A) ligand-binding domain. NR3A LBD differential scanning fluorimetry, Tm shift; 0% = protein alone, 100% = glycine-bound protein. Tm shift relative to glycine control, % at 25 µM. hit rate 2.5% among 340,000. AID 1259313, 2017;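 active = melting temperature shift of at least 10% of the positive control shift, at one fixed dose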
# iPSC survival up = enhancers of single-cell hiPSC survival, primary screen, ATPlite luminescence. 100% = ROCK inhibitor wells, 0% = DMSO. hit rate 0.044% among 360,000. survival enhancement, % at 20 µM; in the data active = survival enhancement above about 18%;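 note: cells exposed to compounds for 16 hours before the ATP read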
# Arrestin-AP2 inh = inhibitors of beta-arrestin/AP2 binding, primary screen, biochemical, GPCR trafficking, flow cytometry; beta-arrestin 1 C-terminal peptide binding to AP2 beta2-adaptin appendage (human); FITC-arrestin peptide / GST-AP2 beads; AP2 beta2 appendage carries R879A mutation; inhibition, % at 10 µM; hit rate 0.31% among 340,000; AID 504490, 2011;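 active = inhibition above a set limit, near 3 SD of compounds lacking own fluorescence, cut at about 54% in these data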;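 note: plate controls were DMSO wells for no effect and 5 µM unlabelled arrestin peptide for full effect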
#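 test system = AP2 appendage R879A on GSH beads | buffer or medium = PBS plus Tween 20 (0.05%) and BSA (0.1%) | incubation = 12 min plus 1 h, RT | detection = bead flow cytometry, FITC channel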
# H9c2 protect = cardioprotection against H2O2-induced cell death, primary screen, uHTS, H9c2 cells, ATPLite luminescence; H9c2 cardiomyocytes, H2O2 injury protection, 2 h; protection from H2O2 cell death, % at 20 µM; hit rate 0.63% among 360,000; AID 588492, 2011;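 active = compounds giving at least 50% protection of heart cells from peroxide-induced death in the single-dose screen, raw or plate-pattern-corrected value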;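 note: 0% = DMSO wells with peroxide and 100% = DMSO wells without peroxide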
# SENP1 FRET inh = human SENP1 catalytic domain inhibitors, primary screen, biochemical, FRET, uHTS | AID 624204, 2012 | inhibition, % at 10 µM | hit rate 0.21% among 360,000 | recombinant SENP1 catalytic domain, CyPet-SUMO1-YPet FRET cleavage | Sentrin-specific protease 1 (Homo sapiens), Q9P0U3;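 active = inhibition at least 30% at 10 µM, raw YFP signal under a set limit, fluorescence ratio 0.5 to 1.5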;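 note: 0% = enzyme with DMSO and 100% = no enzyme wells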
# Target sequence (Q9P0U3 419-644 limits assumed): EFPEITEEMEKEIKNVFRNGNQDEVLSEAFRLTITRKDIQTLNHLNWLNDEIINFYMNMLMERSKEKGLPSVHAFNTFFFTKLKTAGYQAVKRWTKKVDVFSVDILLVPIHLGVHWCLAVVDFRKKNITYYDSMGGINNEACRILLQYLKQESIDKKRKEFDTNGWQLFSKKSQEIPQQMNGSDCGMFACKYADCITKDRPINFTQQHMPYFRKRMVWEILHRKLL
#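 Test system: recombinant human SENP1 catalytic domain, His6-tagged / Medium: pH 8 Tris buffer with EDTA, NaCl, BME, BSA, NP40, catalase / Also added: SUMO1 FRET substrate flanked by Cypet and Ypet, 25 nM / Times: 50 min reaction at room temperature / Signal: FRET, CFP and YFP emission / Control set: no-enzyme low control and enzyme-plus-DMSO high control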
# FAS-TE inh = FAS thioesterase domain inhibitors, primary screen, biochemical, fluorescence intensity, uHTS; Fatty acid synthase (Homo sapiens), P49327; recombinant FAS-TE, OMFH fluorogenic substrate, fluorescence endpoint; inhibition, % at 15 µM; hit rate 0.67% among 360,000;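 active = compounds whose normalised, plate-corrected inhibition of enzyme fluorescence in the single-dose primary screen is 50% or more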;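 note: 0% = DMSO with enzyme and 100% = substrate without enzyme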
# The depositor's hits bear a star; · = no result shown. In the library only some 4% were active in any assay of this set; here they are far more common.
SMILES,NR3A LBD binder,iPSC survival up,Arrestin-AP2 inh,H9c2 protect,SENP1 FRET inh,FAS-TE inh
COC[C@H]1CCCN1c1ccc2c(c1)O[C@H](COCc1ccccc1)CN([C@H](C)c1ccccc1)S2(=O)=O,·,-1,·,·,0,22
O=c1ccoc2ccccc12,·,-2,·,3,4,-1
COc1ccc(NC(=O)Cn2cc(C#N)c3ccccc32)cc1,0,-1,-5,-6,0,2
O=C(NN=Cc1ccc2c(c1)OCO2)c1ccncc1,25*,-1,-10,-1,0,-6
O=C(Nc1ccc(NC(=O)c2cccs2)cn1)c1ccccc1,14*,-3,3,7,1,-5
Clc1cccc(N/N=C(\Cc2nc3ccccc3[nH]2)c2ccccc2)c1,31*,-1,2,-7,-13,29
CCOc1ccc(Cl)cc1-c1cc(C(=O)Nc2cc(OC)ccc2OC)[nH]n1,·,1,·,-2,-2,14
COc1ccc(CN2CCC[C@]3(N[C@H](c4ccc(C)cc4)[C@@H]4C(=O)N(Cc5ccccc5)C(=O)[C@@H]43)C2=O)cc1,·,-1,·,4,1,12
O=C1NC2(CCCCC2)C(=O)N1CCN1C(=O)c2ccccc2C1=O,1,0,-21,3,2,-6
C[C@H](CO)N1C[C@H](C)[C@H](CN(C)Cc2cncnc2)Oc2ncc(C#CC3(O)CCCC3)cc2C1=O,·,-3,·,16,0,-4
CCCNC(=O)C1(C)CCCN(CCOc2ccccc2)C1 (stereo not drawn),·,-3,·,3,0,-5
CC(=O)Nc1nc(-c2cccs2)cs1,1,0,1,3,-1,-5
CC(C)c1ccc(NC2CCCN(C(=O)CN3C(=O)CSC3=O)C2)cc1 (stereo not drawn),-4,1,-3,-6,1,-3
CCOc1ccccc1N1CCN(C(=O)c2ccc3c(c2)OCO3)CC1,10*,0,-8,-6,2,-3
Cc1ccc(/C=N/NC(=O)c2nnn(-c3nonc3N)c2C(C)C)s1,11*,1,9,4,0,-2
CC(=O)c1cccc(NC(=O)C2Cc3c(-c4ccccc4Oc4ccccc4)ccnc3O2)c1 (stereo not drawn),·,1,·,-11,0,16
CC(=O)N/C(=C\c1ccc(F)cc1)C(=O)NC(Cc1c[nH]c2ccccc12)C(=O)O (stereo not drawn),14*,-1,30,1,-1,-12
Cc1cccc(C2=NN(c3ccc(Br)cc3)[C@@H](C(=O)N3CCOC3=O)[C@@H]2C)c1,12*,1,-3,-5,-18,39
CCN(CC(=O)NC1CCCC1)S(=O)(=O)c1ccc(C)cc1,0,0,-2,-2,0,-7
CCOc1c(C#N)c(C#N)c2nc(C)cc(C)n12,14*,-1,-2,10,-17,2
Cc1nn(-c2ccccc2)c(C)c1/C=N/NC(=O)c1cc(-c2ccc(Cl)s2)[nH]n1,12*,-2,8,-19,1,4
COc1ccc(/C=N/Nc2nonc2N)cc1OC,-8,-3,-4,7,0,-9
CCN(c1ccccc1)S(=O)(=O)c1ccc(Oc2ccccc2)c(N)c1,3,3,29,-15,-1,22
N#Cc1ccccc1S(=O)(=O)N1CCN(c2nc(-c3cccnc3)nc3ccccc23)CC1,-7,0,12,83*,-12,13
CC(C)Oc1cccc(C(=O)NC(=S)Nc2cccc(C(F)(F)F)c2)c1,-4,4,27,-24,-1,22
